The text below walks through data of ChEMBL document CHEMBL3865797, “Design, synthesis and biological evaluation of berberine-benzimidazole hybrids as new type of potentially DNA-targeting antimicrobial agents” (Eur J Med Chem, 2016).

For assay [1], the system named is Staphylococcus aureus. Briefly: Antibacterial activity against Staphylococcus aureus ATCC 25923 measured after 24 hrs by two-fold serial dilution method. Type of assay: functional. Conditions: ATCC 25923, 24 h. Put shortly: (§1)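 MIC by two-fold serial broth microdilution in 96-well plates, following NCCLS recommendations. Chloromycin, norfloxacin and fluconazole serve as reference drugs. The MIC is read as the lowest concentration that inhibits growth, in µg/mL.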

Assay [2] concerns Staphylococcus aureus. Put plainly: Antibacterial activity against methicillin-resistant Staphylococcus aureus N315 measured after 24 hrs by two-fold serial dilution method. The class given is functional. The note with it: N315, 24 h. Put shortly:
(§2)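 Two-fold serial dilution in 96-well microtest plates following NCCLS guidance (micro broth dilution). Chloromycin and norfloxacin serve as positive controls. MIC is reported in µg/mL.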

For another assay, the system named is Bacillus subtilis. Briefly: Antibacterial activity against Bacillus subtilis measured after 24 hrs by two-fold serial dilution method. Type of assay: functional. Put shortly:
as §1

In a further assay the test system is Micrococcus luteus. Put plainly: Antibacterial activity against Micrococcus luteus ATCC 4698 measured after 24 hrs by two-fold serial dilution method. Type of assay: functional. The note with it: NCTC 2665, 24 h. Put shortly:
as §1

The test system of a further assay is Proteus vulgaris. Briefly: Antibacterial activity against Bacillus proteus ATCC 13315 measured after 24 hrs by two-fold serial dilution method. The class given is functional. Conditions: ATCC 13315, 24 h. Put shortly:
as §1

In a further assay the test system is Escherichia coli. Put plainly: Antibacterial activity against Escherichia coli JM109 measured after 24 hrs by two-fold serial dilution method. The note with it: JM109, 24 h. Type of assay: functional. Put shortly: as §1
The test system of another assay is Pseudomonas aeruginosa. Briefly: Antibacterial activity against Pseudomonas aeruginosa measured after 24 hrs by two-fold serial dilution method. The class given is functional. Put shortly:
as §1

The subject of a further assay is Salmonella typhi. Briefly: Antibacterial activity against Salmonella typhi measured after 24 hrs by two-fold serial dilution method. The note with it: Salmonella enterica. The class given is functional, Salmonella enterica subsp. enterica serovar Typhi. Put shortly: as §2
A further assay relates to Candida albicans. Put plainly: Antifungal activity against Candida albicans ATCC 76615 measured after 24 hrs by two-fold serial dilution method. The note with it: ATCC 76615, 24 h. Type of assay: functional. Put shortly:
as §1

A short description of assay [3]: Antifungal activity against Candida utilis measured after 24 hrs by two-fold serial dilution method. Type of assay: functional. The note with it: Cyberlindnera jadinii. Put shortly: as §1
Assay [4] in a line: Antifungal activity against Saccharomyces cerevisiae measured after 24 hrs by two-fold serial dilution method. The class given is functional. Put shortly: as §1
For the next assay, the system named is Aspergillus flavus. Put plainly: Antifungal activity against Aspergillus flavus measured after 24 hrs by two-fold serial dilution method. Type of assay: functional. Put shortly: as §1

Regarding `COc1ccc2cc3[n+](cc2c1OCc1nc2ccccc2n1Cc1cccc(F)c1)CCc1cc2c(cc1-3)OCO2.[Cl-]`, the MIC in the assay on Staphylococcus aureus [1] was 512 µg/mL; in the assay with Staphylococcus aureus [2] it was 512 µg/mL; with Bacillus subtilis, 512 µg/mL; with Micrococcus luteus it was 16 µg/mL; with Proteus vulgaris it was 128 µg/mL; against Escherichia coli, 512 µg/mL. Moreover, the MIC in the assay on Pseudomonas aeruginosa and with Salmonella typhi was 256 µg/mL throughout. The MIC80 with Candida albicans stood at 512 µg/mL; in assay [3] it was 8 µg/mL; in assay [4], 256 µg/mL; in the assay with Aspergillus flavus, 32 µg/mL.

`CCCCCCCCCCCCn1c(COc2c(OC)ccc3cc4[n+](cc23)CCc2cc3c(cc2-4)OCO3)nc2ccccc21.[Cl-]`: the MIC came to 8 µg/mL with Staphylococcus aureus [1]; 128 µg/mL in the assay on Staphylococcus aureus [2]; 512 µg/mL against Bacillus subtilis; 128 µg/mL in the assay on Micrococcus luteus; 512 µg/mL against Proteus vulgaris; 16 µg/mL against Escherichia coli. The figures for the MIC with Pseudomonas aeruginosa and in the assay on Salmonella typhi were 512 µg/mL and 8 µg/mL, respectively. Moreover, the MIC80 with Candida albicans is 16 µg/mL; in assay [3] it was 16 µg/mL; in [4] it was 512 µg/mL; with Aspergillus flavus, 128 µg/mL.

Turning to `CCn1c(COc2c(OC)ccc3cc4[n+](cc23)CCc2cc3c(cc2-4)OCO3)nc2ccccc21.[Cl-]`, the MIC came to 512 µg/mL in the assay on Staphylococcus aureus [1]; 128 µg/mL in the assay on Staphylococcus aureus [2]; 512 µg/mL in the assay with Bacillus subtilis; 64 µg/mL in the assay on Micrococcus luteus; 512 µg/mL in the assay with Proteus vulgaris; 64 µg/mL against Escherichia coli. The MIC with Pseudomonas aeruginosa and against Salmonella typhi was 512 µg/mL throughout. The MIC80 against Candida albicans stood at 512 µg/mL; in assay [3] it was 128 µg/mL; in [4], 512 µg/mL; in the assay on Aspergillus flavus, 256 µg/mL.

On to `COc1ccc2cc3[n+](cc2c1OCc1nc2ccccc2n1Cc1ccc(F)cc1)CCc1cc2c(cc1-3)OCO2.[Cl-]`, for which the MIC in the assay on Staphylococcus aureus [1] is 512 µg/mL; against Staphylococcus aureus [2], 512 µg/mL; in the assay on Bacillus subtilis, 512 µg/mL; in the assay on Micrococcus luteus it was 512 µg/mL; against Proteus vulgaris it was 32 µg/mL; against Escherichia coli it was 512 µg/mL. Moreover, the MIC with Pseudomonas aeruginosa came to 512 µg/mL; against Salmonella typhi it was 8 µg/mL. The MIC80 in the assay on Candida albicans is 512 µg/mL; in assay [3], 8 µg/mL; in assay [4], 256 µg/mL; against Aspergillus flavus, 16 µg/mL.

In the case of `CCCCCn1c(COc2c(OC)ccc3cc4[n+](cc23)CCc2cc3c(cc2-4)OCO3)nc2ccccc21.[Cl-]`, the MIC with Staphylococcus aureus [1] worked out at 64 µg/mL; in the assay on Staphylococcus aureus [2], 16 µg/mL; against Bacillus subtilis, 32 µg/mL; in the assay with Micrococcus luteus it was 32 µg/mL; in the assay with Proteus vulgaris, 128 µg/mL; against Escherichia coli, 128 µg/mL. Further, the MIC in the assay on Pseudomonas aeruginosa was 64 µg/mL; against Salmonella typhi, 4 µg/mL. In addition, the MIC80 in the assay with Candida albicans was found to be 32 µg/mL; in assay [3] it was 8 µg/mL; in assay [4], 512 µg/mL; against Aspergillus flavus, 16 µg/mL.

For `CCCCCCCCCCn1c(COc2c(OC)ccc3cc4[n+](cc23)CCc2cc3c(cc2-4)OCO3)nc2ccccc21.[Cl-]`, the MIC in the assay with Staphylococcus aureus [1] was found to be 16 µg/mL; in the assay on Staphylococcus aureus [2], 16 µg/mL; with Bacillus subtilis it was 32 µg/mL; with Micrococcus luteus it was 32 µg/mL; with Proteus vulgaris, 512 µg/mL; against Escherichia coli it was 32 µg/mL. The figures for the MIC against Pseudomonas aeruginosa and in the assay with Salmonella typhi were 16 µg/mL and 2 µg/mL, respectively. Moreover, the MIC80 worked out at 8 µg/mL with Candida albicans, 8 µg/mL in assay [3], 512 µg/mL in [4] and 8 µg/mL in the assay with Aspergillus flavus.

For `CCCCCCCCCCCCCCCCCCn1c(COc2c(OC)ccc3cc4[n+](cc23)CCc2cc3c(cc2-4)OCO3)nc2ccccc21.[Cl-]`, the MIC against Staphylococcus aureus [1] was found to be 512 µg/mL; in the assay with Staphylococcus aureus [2], 512 µg/mL; in the assay with Bacillus subtilis, 512 µg/mL; against Micrococcus luteus, 512 µg/mL; in the assay with Proteus vulgaris, 64 µg/mL; in the assay on Escherichia coli it was 512 µg/mL. Moreover, the MIC against Pseudomonas aeruginosa was found to be 512 µg/mL; in the assay with Salmonella typhi it was 256 µg/mL. The MIC80 with Candida albicans stood at 512 µg/mL; in assay [3], 128 µg/mL; in assay [4], 512 µg/mL; against Aspergillus flavus, 512 µg/mL.

With `COc1ccc2cc3[n+](cc2c1OCc1nc2ccccc2n1Cc1ccc(Cl)cc1)CCc1cc2c(cc1-3)OCO2.[Cl-]`, the MIC with Staphylococcus aureus [1] turned out to be 32 µg/mL; with Staphylococcus aureus [2], 512 µg/mL; in the assay with Bacillus subtilis, 512 µg/mL; in the assay on Micrococcus luteus it was 8 µg/mL; in the assay with Proteus vulgaris, 8 µg/mL; against Escherichia coli, 2 µg/mL. The MIC with Pseudomonas aeruginosa is 512 µg/mL; against Salmonella typhi, 2 µg/mL. Also, the MIC80 was 512 µg/mL in the assay on Candida albicans, 4 µg/mL in assay [3], 512 µg/mL in assay [4] and 4 µg/mL with Aspergillus flavus.

The MIC is the smallest concentration in the dilution series that meets the test's criterion for growth inhibition. As usually defined, the MIC80 is an inhibitory concentration at the 80% level, which refers to growth in some studies and to a panel of isolates in others.
